The structures appear in SMILES notation.

Consider one compound from article PMC4474499 (Science Advances, 2015).

The target of one series is human TLR1/2 (Homo sapiens, UniProt O60603+Q15399). In words: Competition binding ELISA assay with biotin-labeled Pam3CSK4. The following applies: 50 nM (100 ng/ml) Biotin-Pam3, 0 to 7 μM CU-T12-9. The essentials:
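Human TLR1 (5 μg/ml) plus TLR2 (4 μg/ml), or BSA, coated in 0.1 M acetate pH 5.0 overnight at 4°C. Blocked with 5% BSA 1 h. Biotin-Pam3CSK4 with or without test compound, 1 h RT. Then streptavidin-HRP (1:2000) 1 h, TMB 10–30 min, stopped with 1 M H3PO4. A450 read, 620 nm reference. Signal at zero compound set as 100%.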

A further series has as its system Raw 264.7 cells. The experiment in a line: In vitro NO activation assay for Raw 264.7 cells. The following applies: Raw 264.7 cells, 24 hours. Format: cell-based, mouse. The procedure, abridged:
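RAW 264.7 cells, 80,000/well, grown 24 h. Non-adherent cells removed; medium changed to unsupplemented RPMI 1640. Treated 24 h with test compound, or 66 nM (100 ng/ml) Pam3CSK4 as control. Supernatant reacted 15 min in the dark with 2,3-diaminonaphthalene in HCl, quenched with NaOH. Fluorescence read at ex 365/em 450 nm; nitrite calculated from a standard curve.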

Another series addresses T1, human TLR3 (Homo sapiens, UniProt O15455).
T1 sequence (O15455 24-904): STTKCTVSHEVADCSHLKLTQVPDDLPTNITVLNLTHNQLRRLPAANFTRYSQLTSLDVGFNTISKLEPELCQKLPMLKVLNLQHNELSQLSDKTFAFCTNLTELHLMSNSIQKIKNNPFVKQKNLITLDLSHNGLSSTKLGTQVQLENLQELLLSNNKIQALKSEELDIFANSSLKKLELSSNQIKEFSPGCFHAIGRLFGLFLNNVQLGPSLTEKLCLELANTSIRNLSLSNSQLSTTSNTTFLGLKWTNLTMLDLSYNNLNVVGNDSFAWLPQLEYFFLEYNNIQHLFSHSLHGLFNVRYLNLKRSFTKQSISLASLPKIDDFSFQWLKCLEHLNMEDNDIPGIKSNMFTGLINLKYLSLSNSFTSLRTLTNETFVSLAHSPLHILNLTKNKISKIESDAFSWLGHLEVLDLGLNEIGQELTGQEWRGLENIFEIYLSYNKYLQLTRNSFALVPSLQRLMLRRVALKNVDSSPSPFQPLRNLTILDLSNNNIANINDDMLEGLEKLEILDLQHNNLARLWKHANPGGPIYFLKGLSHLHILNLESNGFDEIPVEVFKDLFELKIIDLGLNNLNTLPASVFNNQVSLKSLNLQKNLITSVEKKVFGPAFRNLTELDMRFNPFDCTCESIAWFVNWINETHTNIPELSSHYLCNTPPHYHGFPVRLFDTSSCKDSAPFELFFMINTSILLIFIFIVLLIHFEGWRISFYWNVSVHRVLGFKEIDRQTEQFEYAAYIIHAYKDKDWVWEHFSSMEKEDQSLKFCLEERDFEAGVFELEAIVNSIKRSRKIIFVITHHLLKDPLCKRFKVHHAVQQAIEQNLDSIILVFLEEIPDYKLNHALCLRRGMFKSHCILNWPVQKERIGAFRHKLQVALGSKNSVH
The experiment in a line: SEAP reporter gene detection assay in HEK-Blue TLR3 cells. Format: cell-based. The following applies: 0 to 20 μM, 24 hours. The essentials: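 HEK 293 cells stably carrying the human TLR and a SEAP reporter, 4 × 10^4/well, grown 24 h. Then 24 h in Opti-MEM/0.5% FBS with test compound. Positive controls: poly(I:C) 0–10.9 μg/ml (TLR3), LPS 0–36.5 ng/ml (TLR4), FLA-BS 0–10 μg/ml (TLR5), R848 0–6 μg/ml (TLR7, TLR8). Supernatant heated 30 min at 65°C, then CSPD substrate added; luminescence read after 20 min.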

In the next series the target is hTLR1 and hTLR2 (Homo sapiens, UniProt O60603+Q15399). In words: SEC-LS assay of TLR1/2 heterodimer formation. Format: biochemical. As to conditions: CU-T12-9 0 to 40 μM or Pam3CSK4 260 nM (400 ng/ml). The procedure, abridged: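 Human TLR2 in PBS pH 7.4 preincubated 2 h at RT with test compound or Pam3CSK4. Equimolar hTLR1 then added (final about 10 μM each) for 2 h at 37°C. Both proteins were baculovirus/insect-cell products. Samples filtered (0.1 μm) and run on size-exclusion column in PBS at 1 ml/min. Detection by in-line multi-angle light scattering, refractive index and UV.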
hTLR1 and hTLR2, sequence (O60603 21-588 limits assumed, one chain of several): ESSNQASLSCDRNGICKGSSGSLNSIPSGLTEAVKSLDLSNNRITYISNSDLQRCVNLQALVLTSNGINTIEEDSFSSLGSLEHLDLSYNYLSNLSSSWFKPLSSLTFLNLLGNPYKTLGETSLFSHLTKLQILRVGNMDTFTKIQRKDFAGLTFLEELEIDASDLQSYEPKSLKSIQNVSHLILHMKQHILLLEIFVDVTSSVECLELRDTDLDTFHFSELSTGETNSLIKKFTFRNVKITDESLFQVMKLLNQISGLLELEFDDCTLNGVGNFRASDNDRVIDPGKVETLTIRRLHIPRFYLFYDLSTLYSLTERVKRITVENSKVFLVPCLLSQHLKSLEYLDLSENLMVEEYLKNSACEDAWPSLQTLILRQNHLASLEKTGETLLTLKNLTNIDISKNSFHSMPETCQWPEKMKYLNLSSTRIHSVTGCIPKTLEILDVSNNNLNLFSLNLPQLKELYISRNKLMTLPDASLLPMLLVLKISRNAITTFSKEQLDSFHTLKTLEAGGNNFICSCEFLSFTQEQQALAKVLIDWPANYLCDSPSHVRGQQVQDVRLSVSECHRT

In the next series the test system is HEK-Blue hTLR2 cells. The experiment in a line: MTT cell viability assay in HEK-Blue hTLR2 cells. Format: cell-based, human. The following applies: up to 100 μM, 24 h. The procedure, abridged: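 HEK-Blue hTLR2 cells, 40,000/well in DMEM/10% FBS, grown 24 h at 37°C, 5% CO2. Medium then replaced by Opti-MEM (0.5% FBS, non-essential amino acids) with compounds at 0–100 μM for 24 h. MTT added for 4 h; formazan dissolved in DMSO; A560 read. Cytotoxicity % = 1 − (sample − blank)/(control − blank), ×100.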

The target of a further series is T2, TLR1 (Homo sapiens, UniProt Q15399).
T2 sequence (Q15399 25-580 limits assumed): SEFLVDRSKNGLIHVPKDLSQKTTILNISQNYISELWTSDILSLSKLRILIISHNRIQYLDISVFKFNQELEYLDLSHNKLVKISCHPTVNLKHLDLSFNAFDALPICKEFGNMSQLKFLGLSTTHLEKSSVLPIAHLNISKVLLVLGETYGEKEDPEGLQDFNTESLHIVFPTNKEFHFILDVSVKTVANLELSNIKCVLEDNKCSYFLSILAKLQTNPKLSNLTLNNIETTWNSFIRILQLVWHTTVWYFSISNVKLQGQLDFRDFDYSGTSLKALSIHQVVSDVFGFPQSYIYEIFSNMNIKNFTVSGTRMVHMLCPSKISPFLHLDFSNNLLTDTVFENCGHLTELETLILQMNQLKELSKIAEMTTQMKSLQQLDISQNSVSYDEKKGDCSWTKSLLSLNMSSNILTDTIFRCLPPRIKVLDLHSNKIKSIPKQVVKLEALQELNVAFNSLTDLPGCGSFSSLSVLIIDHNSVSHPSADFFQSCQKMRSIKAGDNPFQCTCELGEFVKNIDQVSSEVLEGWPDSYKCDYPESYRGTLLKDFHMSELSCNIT
The experiment in a line: Microscale thermophoresis. Format: binding. The procedure, abridged: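 Human TLR1 expressed in baculovirus-infected High Five insect cells and purified on protein A Sepharose. Labelled with NT-647 and held at 10 nM. Test compound varied 0.31 nM–10 μM. Buffer: 50 mM Tris-HCl pH 7.6, 150 mM NaCl, 10 mM MgCl2, 0.05% Tween 20, in glass capillaries. Apparent Kd fitted from thermophoresis.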

human TLR1/2, sequence (O60603 21-588 limits assumed, one chain of several): as the sequence (O60603 21-588 limits assumed, one chain of several) above

On to `CNc1ccc([N+](=O)[O-])cc1-n1cnc(-c2ccc(C(F)(F)F)cc2)c1` [CU-T12-9, N-methyl-4-nitro-2-(4-(4-(trifluoromethyl)phenyl)-1H-imidazol-1-yl)aniline], for which the “competition with Biotin-Pam3 binding to TLR1/2” value on human TLR1/2 was “can compete”. Besides, in the series on Raw 264.7 cells, the NO production result is listed as “efficiently triggered NO production”. Besides, the “activation of SEAP signaling, TLR3” value at human TLR3 is “not in other TLR-overexpressing cells”. Besides, on hTLR1 and hTLR2, the TLR1/2 heterodimer formation entry was “Heterodimer formation was detected”. Further, the cytotoxicity entry in the series with HEK-Blue hTLR2 cells is “negligible cytotoxicity”. The dissociation constant Kd on TLR1 was determined as 0.229 ± 0.066 µM.
